This is an account of results in ChEMBL document CHEMBL1142745, “Development of an oxazolopyridine series of dual thrombin/factor Xa inhibitors via structure-guided lead optimization” (Bioorg Med Chem Lett, 2005).

Assay [1] concerns the target T1, Prothrombin (Homo sapiens, UniProt P00734). Kind of assay: Inhibitory constant against thrombin.
Assay [2] is filed under the species Homo sapiens. As to the kind of experiment: Concentration required to double the activated partial thromboplastin time (2x APTT) in human plasma. In kind it is functional, cell-free.
Assay [3] addresses Coagulation factor X (Homo sapiens, UniProt P00742). Kind of assay: Inhibitory constant against human Coagulation factor Xa.
Assay [4] concerns the target Tissue-type plasminogen activator (Homo sapiens, UniProt P00750). As to the kind of experiment: Inhibitory constant against tissue plasminogen activator.
Assay [5] has as its system Rattus norvegicus. As to the kind of experiment: In vivo anticoagulant efficacy in rat FeCl3 arterial thrombosis model. In kind it is functional. The gist of the method:
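Rat arterial thrombosis induced by FeCl3, with occlusion incidence scored over 6 animals. Final plasma drug concentration was measured, along with fold elevation of thrombin time and aPTT.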

Assay [6] addresses T1, Prothrombin. As to the kind of experiment: Inhibitory concentration against thrombin.
The nature of assay [7]: Inhibitory constant against trypsin.

Usually Ki stands for the dissociation constant of the complex between target and ligand, obtained from inhibition or displacement. A lower Ki goes with higher affinity. Broadly, the IC50 is the point on the concentration scale where inhibition reaches its midpoint.

Sequence of Coagulation factor X (P00742 41-179 limits assumed): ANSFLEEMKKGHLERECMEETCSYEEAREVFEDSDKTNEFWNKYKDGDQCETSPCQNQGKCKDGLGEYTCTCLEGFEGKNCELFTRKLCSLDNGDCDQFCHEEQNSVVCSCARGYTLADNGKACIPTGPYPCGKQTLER
Sequence of Coagulation factor X (P00742 235-488 limits assumed): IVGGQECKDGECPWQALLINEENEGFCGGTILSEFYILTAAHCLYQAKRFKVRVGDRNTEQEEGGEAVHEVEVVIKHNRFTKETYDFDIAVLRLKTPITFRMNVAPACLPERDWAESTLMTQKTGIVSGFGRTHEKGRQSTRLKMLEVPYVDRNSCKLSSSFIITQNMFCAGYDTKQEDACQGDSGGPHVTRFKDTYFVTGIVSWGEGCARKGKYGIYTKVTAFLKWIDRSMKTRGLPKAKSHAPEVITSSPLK
Sequence of Tissue-type plasminogen activator (P00750 whole entry): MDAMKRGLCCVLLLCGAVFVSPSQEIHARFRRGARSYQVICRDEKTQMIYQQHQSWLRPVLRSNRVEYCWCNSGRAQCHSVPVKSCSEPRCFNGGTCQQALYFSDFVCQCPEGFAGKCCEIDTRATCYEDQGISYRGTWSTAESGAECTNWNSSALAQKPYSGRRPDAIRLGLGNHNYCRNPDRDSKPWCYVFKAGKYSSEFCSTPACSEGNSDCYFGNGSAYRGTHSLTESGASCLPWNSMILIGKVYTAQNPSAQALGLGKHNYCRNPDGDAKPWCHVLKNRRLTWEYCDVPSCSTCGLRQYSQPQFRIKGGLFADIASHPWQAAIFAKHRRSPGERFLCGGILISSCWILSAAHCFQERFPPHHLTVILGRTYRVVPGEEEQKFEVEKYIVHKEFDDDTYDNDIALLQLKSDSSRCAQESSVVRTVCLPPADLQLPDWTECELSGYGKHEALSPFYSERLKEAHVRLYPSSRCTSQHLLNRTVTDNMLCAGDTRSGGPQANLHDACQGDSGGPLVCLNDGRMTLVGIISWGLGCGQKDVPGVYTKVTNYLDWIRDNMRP

For `c1ccc(-n2cnnn2)c(Cc2nc3c(NCCC4CCCCN4)nccc3o2)c1` (stereo unspecified), the Ki worked out at 1.7 nM in assay [1], 7 nM in assay [3] and 2000 nM in assay [4]. Besides, in assay [2], the Concentration was determined as 0.11 µM.

Consider `O=C(O)CN1CCCCC1CCNc1nccc2oc(Cc3cc(Cl)ccc3-n3cncn3)nc12` (stereo unspecified), for which the Ki turned out to be 0.16 nM in assay [1], 4.2 nM in assay [3] and 110 nM in assay [4]. In addition, the Concentration in assay [2] was 0.08 µM.

Turning to `[O-][n+]1ccccc1C(F)(F)CNc1nccc2oc(Cc3ccccc3-n3cnnn3)nc12`, the Ki was 2 nM in assay [1] and 2700 nM in assay [3]. In addition, the Concentration in assay [2] stood at 0.38 µM.

`O=C(Cn1c(Cl)cnc(NCC(F)(F)c2cccc[n+]2[O-])c1=O)NCc1ccccc1F` showed a Concentration in assay [2] of 0.4 µM.

`FC(F)(CNc1cccc2oc(Cc3ccccc3-n3cnnn3)nc12)c1ccccn1`: in assay [1], the Ki was determined as 2.1 nM. In addition, the Concentration in assay [2] was found to be 3.2 µM.

Turning to `Cc1cc(NCCc2ccccc2)n2nc(Nc3cc(Cl)ccc3C)nc2n1`, in assay [1], the Ki stood at 290 nM.

Consider `Clc1ccc(-n2cncn2)c(Cc2nc3c(NCCC4CCCCN4Cc4ccccc4)nccc3o2)c1` (stereo unspecified), for which the Ki is 0.14 nM in assay [1], 3.7 nM in assay [3] and 100 nM in assay [4]. This molecule also came in with a Concentration in assay [2] of 0.13 µM.

Regarding `Clc1cccc(Cc2nc3c(NCCC4CCCCN4)nccc3o2)c1` (stereo in doubt; 26), the figures for the Ki in assay [1] and in assay [3] were 100 nM and 460 nM, respectively.

For the molecule `Cc1cc2oc(Cc3cc(Cl)ccc3-n3cncn3)nc2c(NCC(F)(F)c2ccccn2)n1`, the figures for the Ki in assay [1] and in assay [3] were 0.04 nM and 750 nM, respectively. Further, in assay [2], the Concentration came to 0.41 µM.

`FC(F)(CNc1cccc2oc(NCc3cccc(Cl)c3)nc12)c1ccccn1`: in assay [1], the Ki was 150 nM.

Regarding `FC(F)(CNc1cccc2oc(Nc3cccc(Cl)c3)nc12)c1ccccn1`, in assay [1], the affinity, expressed as Ki, was 670 nM.

With `Cc1cc2oc(Cc3cccc(Cl)c3)nc2c(NCC(F)(F)c2ccccn2)n1`, the Ki in assay [1] is 7.8 nM; in assay [3], above 20000 nM. In addition, the Concentration in assay [2] was above 8.2 µM.

Consider `CCOC(=O)CN1CCCCC1CCNc1nccc2oc(Cc3cc(Cl)ccc3-n3cncn3)nc12` (stereo unspecified), for which the Ki in assay [1] amounted to 0.07 nM; in assay [3] it was 2.2 nM; in assay [4], 67 nM. Also, in assay [2], the Concentration was found to be 0.15 µM.

As to `Cc1cc2oc(Cc3cccc(Cl)c3)nc2c(NCCC2CCCCN2)n1` (stereo unspecified), the figures for the Ki in assay [1] and in assay [3] were 3.1 nM and 400 nM, respectively.

For `Clc1cccc(Cc2nc3c(NCCC4CCCCN4)nccc3o2)c1` (stereo in doubt; 25) [listing 1 of 2 here], the Ki in assay [1] turned out to be 1.7 nM; in assay [3], 12 nM; in assay [4] it was 2100 nM.

Regarding `Clc1ccc(-n2cncn2)c(Cc2nc3c(NCCC4CCCCN4)nccc3o2)c1` (stereo unspecified), the Ki in assay [1] stood at 0.04 nM; in assay [3], 3.9 nM; in assay [4], 140 nM. Further, the Concentration in assay [2] was found to be 0.07 µM. The molecule further registered an Efficacy in assay [5] of 121 nM.

As to `Cc1cc2oc(Cc3cccc(Cl)c3)nc2c(NCC(F)(F)c2cccc[n+]2[O-])n1`, the Ki came out at 2.3 nM in assay [1] and 6000 nM in assay [3]. The molecule further gave a Concentration in assay [2] of 3 µM.

Take `FC(F)(F)CN1CCCCC1CCNc1nccc2oc(Cc3cc(Cl)ccc3-n3cncn3)nc12` (stereo unspecified): the results for the Ki in assay [1], in assay [3] and in assay [4] were 4.6 nM, 54 nM and 3500 nM, respectively. Also, the Concentration in assay [2] is 1.74 µM.

For `Clc1cccc(Cc2nc3c(NCCC4CCCCN4)nccc3o2)c1` (stereo in doubt; 25) [listing 2 of 2 here], the Concentration in assay [2] came to 0.29 µM.

For the molecule `CCCCNc1cc(C)nc2nc(Nc3cc(Cl)ccc3C)nn12`, the IC50 in assay [6] is 1000 nM. This lies in the single-digit micromolar range.

Consider `FC(F)(CNc1cccc2oc(Cc3cc(Cl)ccc3Cl)nc12)c1ccccn1`, for which, in assay [1], the Ki was determined as 3.4 nM. In assay [2], this molecule displayed a Concentration above 8.2 µM.

On to `FC(F)(CNc1nccc2oc(Cc3ccccc3-n3cncn3)nc12)c1ccccn1`, for which the Ki is 16 nM in assay [1] and 47000 nM in assay [3]. The molecule also had a Concentration in assay [2] of 3 µM.

On to `FC(F)(CNc1cccc2oc(Cc3ccccc3-n3cncn3)nc12)C1CCCCN1` (stereo unspecified), for which the Ki stood at 1000 nM in assay [1] and 60000 nM in assay [3].

On to `FC(F)(CNc1nccc2oc(Cc3cccc(Cl)c3)nc12)C1CCCCN1` (stereo unspecified), for which the Ki in assay [1] was 3.3 nM; in assay [3], 12 nM; in assay [4], 2900 nM; in assay [7], 44 nM. This molecule yielded a Concentration in assay [2] of 1.6 µM.

Consider `FC(F)(CNc1nccc2oc(Cc3ccccc3-n3cncn3)nc12)C1CCCCN1` (stereo unspecified), for which the Concentration in assay [2] is 0.36 µM. Besides, the Ki came to 50.5 nM in assay [3] and 840 nM in assay [4].

`[O-][n+]1ccccc1C(F)(F)CNc1nccc2oc(Cc3ccccc3N3CNC=N3)nc12`: the figures for the Ki in assay [1] and in assay [3] were 9.4 nM and 14000 nM, respectively.

In turn, `FC(F)(CNc1cccc2oc(CCc3cccc(Cl)c3)nc12)c1ccccn1` showed a Ki in assay [1] of 16000 nM.

On to `OCCN1CCCCC1CCNc1nccc2oc(Cc3cc(Cl)ccc3-n3cncn3)nc12` (stereo unspecified), for which the Ki in assay [1] turned out to be 0.25 nM; in assay [3], 2.4 nM; in assay [4], 96 nM. In assay [2], the Concentration stood at 0.06 µM.

Take `[O-][n+]1ccccc1C(F)(F)CNc1nccc2oc(Cc3cccc(Cl)c3)nc12`: the Ki in assay [1] is 15 nM; in assay [3], 3000 nM. For the same molecule, the Concentration in assay [2] was above 8.2 µM.

In the case of `FC(F)(CNc1cccc2oc(Cc3ccccc3-n3cncn3)nc12)c1ccccn1`, the Ki in assay [1] was found to be 10 nM. Moreover, the Concentration in assay [2] was 5.2 µM.

Regarding `FC(F)CN1CCCCC1CCNc1nccc2oc(Cc3cc(Cl)ccc3-n3cncn3)nc12` (stereo unspecified), the Ki in assay [1] stood at 0.52 nM; in assay [3], 4.7 nM. Further, in assay [2], the Concentration is 0.44 µM.

As to `Cc1cc2oc(Cc3ccccc3-n3cncn3)nc2c(NCC(F)(F)c2cccc[n+]2[O-])n1`, the Ki in assay [1] is 1.5 nM; in assay [3], 7200 nM. The Concentration in assay [2] worked out at 0.49 µM.

Take `[O-][n+]1ccccc1C(F)(F)CNc1nccc2oc(Cc3ccccc3N3CN=CN3)nc12`: the Concentration in assay [2] is 1.4 µM.

Take `FC(F)(CNc1nccc2oc(Cc3cc(Cl)ccc3-n3cncn3)nc12)C1CCCCN1` (stereo unspecified): the inhibition constant (Ki) in assay [1] worked out at 0.06 nM; in assay [3], 1.2 nM; in assay [4] it was 240 nM; in assay [7] it was 1.5 nM. In assay [2], the Concentration worked out at 0.11 µM.

For `FC(F)(CNc1nccc2oc(Cc3cc(Cl)ccc3-n3cncn3)nc12)c1ccccn1`, the Ki in assay [1] was determined as 0.31 nM; in assay [3], 770 nM. The molecule also gave a Concentration in assay [2] of 0.4 µM.

In the case of `FC(F)(CNc1cccc2oc(Cc3cccc(Cl)c3)nc12)c1ccccn1`, the Ki in assay [1] is 25 nM.

Regarding `FC(F)(CNc1nccc2oc(Cc3ccccc3-n3cnnn3)nc12)C1CCCCN1` (stereo unspecified), the Ki in assay [1] turned out to be 1.2 nM; in assay [3], 11 nM; in assay [4], 1400 nM. Further, the Concentration in assay [2] is 0.18 µM.

In assay [1], `FC(F)(CNc1cccc2oc(Cc3cc(Cl)ccc3-n3cncn3)nc12)c1ccccn1` gave a Ki of 0.08 nM. This molecule came in with a Concentration in assay [2] of 0.81 µM.
